Test results from ChEMBL document CHEMBL3734657, “Discovery of Novel Multifunctional Ligands with μ/δ Opioid Agonist/Neurokinin-1 (NK1) Antagonist Activities for the Treatment of Pain” (J Med Chem, 2015).
pIC50, pKi: −log10 of the molar value. Activity calls are given as the source filed them. The rule behind the calls is not given here.

Legend:
[1] = Metabolic stability in rat plasma assessed as compound remaining at 50 ug/ml […] by RP-HPLC assay; assay type: ADME, cell-free; conditions: read-out: Stability
[2] = target: T1, Delta-type opioid receptor (Homo sapiens, UniProt P41143); assay: Binding affinity to delta opioid receptor (unknown origin)
Mu-type opioid receptor [3] = target: T2, Mu-type opioid receptor (Homo sapiens, UniProt P35372); assay: Binding affinity to mu opioid receptor (unknown origin)
Mu-type opioid receptor [4] = target: T2, Mu-type opioid receptor; assay: Agonist activity at mu opioid receptor (unknown origin) expressed in HEK293 cells assessed as inhibition of forskolin-induced cAMP accumulation by bioluminescent assay; assay type: functional, cell-based
[5] = target: Delta-type opioid receptor (Mus musculus, UniProt P32300); assay: Agonist activity at delta opioid receptor in ICR mouse isolated vas deferens assessed as inhibition of electrically-stimulated muscle contraction; assay type: tissue-based
[6] = Half-life in rat plasma at 50 ug/ml by RP-HPLC assay; assay type: ADME, cell-free
How it was run: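 50 mg/mL DMSO stock diluted 1000-fold into rat plasma (final 50 μg/mL), 37 °C. Aliquots at 0.5–8 h quenched with acetonitrile, centrifuged; parent remaining by RP-HPLC C18. Two independent runs, each in duplicate; half-life from mean of the two.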

[7] = target: T1, Delta-type opioid receptor; assay: Agonist activity at delta receptor (unknown origin) expressed in HEK293 cells assessed as inhibition of forskolin-induced cAMP accumulation by bioluminescent assay; assay type: functional, cell-based
[8] = target: Substance-P receptor (Cavia porcellus) (UniProt P30547); assay: Agonist activity at neurokinin-1 receptor in Hartley guniea pig isolated ileum/Longitudinal Muscle with Myenteric Plexus assessed as inhibition of electrically-stimulated muscle contraction at 30 nM; assay type: tissue-based
[9] = Selectivity ratio of IC50 for mu opioid receptor in Hartley guniea pig isolated ileum to IC50 for delta opioid receptor in ICR mouse isolated vas deferens; assay type: tissue-based
[10] = target: Substance-P receptor (Cavia porcellus) (UniProt P30547); assay: Agonist activity at neurokinin-1 receptor in Hartley guniea pig isolated ileum/Longitudinal Muscle with Myenteric Plexus assessed as inhibition of electrically-stimulated muscle contraction at 300 nM; assay type: tissue-based
Homo sapiens [11] = species on record: Homo sapiens; assay: Selectivity ratio of Ki for mu opioid receptor (unknown origin) to Ki for delta opioid receptor (unknown origin)
[12] = target: Substance-P receptor (Cavia porcellus) (UniProt P30547); assay: Agonist activity at neurokinin-1 receptor in Hartley guniea pig isolated ileum/Longitudinal Muscle with Myenteric Plexus assessed as inhibition of electrically-stimulated muscle contraction at 100 nM; assay type: tissue-based
Rattus norvegicus = species on record: Rattus norvegicus; assay: Neurotoxicity in Sprague-Dawley rat assessed as motor impairment at 10 ug/5 ul, it by rotarod test; assay type: toxicity, organism-based; conditions: in vivo, icv_or_intrathecal
How it was run: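 Intrathecal catheterized Sprague–Dawley rats given 10 μg in 5 μL; motor function assessed by rotarod.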

Homo sapiens [13] = species on record: Homo sapiens; assay: Selectivity ratio of IC50 for mu opioid receptor (unknown origin) to IC50 for delta opioid receptor (unknown origin)
[14] = target: Substance-P receptor (Homo sapiens) (UniProt P25103); assay: Antagonist activity at neurokinin-1 receptor (unknown origin) expressed in CHO cells assessed as inhibition of substance-P induced calcium flux by bioluminescent assay; assay type: functional, cell-based
[15] = target: Substance-P receptor (Cavia porcellus) (UniProt P30547); assay: Antagonist activity at neurokinin-1 receptor in Hartley guniea pig isolated ileum/Longitudinal Muscle with Myenteric Plexus assessed as inhibition of electrically-stimulated muscle contraction; assay type: tissue-based
Substance-P receptor = Substance-P receptor (Rattus norvegicus, UniProt P14600); assay: Displacement of [3H]SP from rat neurokinin-1 receptor expressed in CHO cells incubated for 20 mins by liquid scintillation counting; assay type: cell-based
How it was run: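 CHO membranes with human or rat NK1: six compound concentrations in duplicate with 20 μg membrane and 0.5 nM [3H]SP in 50 mM Tris pH 7.4, 5 mM MgCl2 plus peptidase inhibitors; 25 °C, 20 min. Nonspecific binding with 10 μM SP. GF/B filtration (PEI-soaked), scintillation counting.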

Mu-type opioid receptor [16] = target: Mu-type opioid receptor (Cavia porcellus, UniProt P97266); assay: Agonist activity at mu opioid receptor in Hartley guniea pig isolated ileum assessed as inhibition of electrically-stimulated muscle contraction; assay type: tissue-based
[17] = target: Substance-P receptor (Cavia porcellus) (UniProt P30547); assay: Agonist activity at neurokinin-1 receptor in Hartley guniea pig isolated ileum assessed as inhibition of electrically-stimulated muscle contraction at 1 uM; assay type: tissue-based; parameters: scale not given: the % may be the effect or the level left

T2 sequence (P35372 whole entry): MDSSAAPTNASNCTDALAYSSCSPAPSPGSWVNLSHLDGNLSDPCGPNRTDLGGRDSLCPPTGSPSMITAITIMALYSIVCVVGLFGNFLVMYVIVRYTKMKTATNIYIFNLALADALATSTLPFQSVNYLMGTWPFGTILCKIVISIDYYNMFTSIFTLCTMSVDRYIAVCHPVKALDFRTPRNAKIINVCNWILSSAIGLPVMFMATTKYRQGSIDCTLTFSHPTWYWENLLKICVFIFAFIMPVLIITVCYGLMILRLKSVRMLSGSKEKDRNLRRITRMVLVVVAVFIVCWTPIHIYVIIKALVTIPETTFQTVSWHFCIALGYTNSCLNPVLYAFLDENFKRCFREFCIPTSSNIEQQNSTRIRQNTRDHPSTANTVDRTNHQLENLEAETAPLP
T1 sequence (P41143 whole entry): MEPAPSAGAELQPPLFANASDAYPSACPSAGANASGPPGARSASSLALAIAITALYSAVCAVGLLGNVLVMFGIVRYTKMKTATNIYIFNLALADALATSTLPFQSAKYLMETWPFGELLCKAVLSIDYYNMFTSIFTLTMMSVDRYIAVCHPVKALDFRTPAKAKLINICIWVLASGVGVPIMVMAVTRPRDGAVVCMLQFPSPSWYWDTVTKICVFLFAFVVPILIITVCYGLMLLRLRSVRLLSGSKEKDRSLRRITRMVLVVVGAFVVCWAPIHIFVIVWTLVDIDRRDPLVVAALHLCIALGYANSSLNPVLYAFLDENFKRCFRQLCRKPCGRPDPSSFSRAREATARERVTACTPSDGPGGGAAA
Substance-P receptor (Cavia porcellus), sequence (P30547 whole entry): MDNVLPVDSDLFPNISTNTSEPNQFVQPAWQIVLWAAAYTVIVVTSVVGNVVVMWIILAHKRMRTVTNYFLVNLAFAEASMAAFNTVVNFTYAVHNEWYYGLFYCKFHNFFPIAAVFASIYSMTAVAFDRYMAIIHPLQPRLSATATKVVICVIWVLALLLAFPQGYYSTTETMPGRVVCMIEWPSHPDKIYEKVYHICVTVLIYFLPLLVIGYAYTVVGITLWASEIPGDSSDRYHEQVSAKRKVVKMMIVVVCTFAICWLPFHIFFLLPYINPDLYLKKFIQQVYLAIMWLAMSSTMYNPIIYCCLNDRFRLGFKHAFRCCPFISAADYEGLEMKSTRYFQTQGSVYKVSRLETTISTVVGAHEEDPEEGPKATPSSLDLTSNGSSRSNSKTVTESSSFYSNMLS
Substance-P receptor, sequence (P14600 whole entry): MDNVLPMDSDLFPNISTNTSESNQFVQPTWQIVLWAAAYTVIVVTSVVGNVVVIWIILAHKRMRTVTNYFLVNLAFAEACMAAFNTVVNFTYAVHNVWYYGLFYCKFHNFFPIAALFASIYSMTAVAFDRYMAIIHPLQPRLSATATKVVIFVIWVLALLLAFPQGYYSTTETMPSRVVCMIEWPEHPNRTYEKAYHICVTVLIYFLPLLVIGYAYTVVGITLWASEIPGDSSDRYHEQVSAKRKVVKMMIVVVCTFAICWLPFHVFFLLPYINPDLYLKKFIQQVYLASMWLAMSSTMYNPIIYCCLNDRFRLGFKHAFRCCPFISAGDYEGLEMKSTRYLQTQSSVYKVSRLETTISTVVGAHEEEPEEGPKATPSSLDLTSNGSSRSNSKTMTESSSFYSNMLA
Substance-P receptor (Homo sapiens), sequence (P25103 whole entry): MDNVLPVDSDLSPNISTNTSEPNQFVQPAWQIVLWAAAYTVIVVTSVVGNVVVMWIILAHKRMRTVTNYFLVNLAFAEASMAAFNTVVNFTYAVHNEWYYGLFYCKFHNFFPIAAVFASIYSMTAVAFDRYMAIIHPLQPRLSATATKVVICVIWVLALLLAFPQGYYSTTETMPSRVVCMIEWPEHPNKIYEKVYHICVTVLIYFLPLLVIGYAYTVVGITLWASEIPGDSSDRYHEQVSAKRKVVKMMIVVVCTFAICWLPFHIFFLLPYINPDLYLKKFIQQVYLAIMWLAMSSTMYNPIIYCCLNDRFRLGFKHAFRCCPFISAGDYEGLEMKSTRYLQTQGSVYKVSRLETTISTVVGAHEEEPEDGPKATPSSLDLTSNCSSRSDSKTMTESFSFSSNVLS
Mu-type opioid receptor (Cavia porcellus, UniProt P97266), sequence (P97266 whole entry): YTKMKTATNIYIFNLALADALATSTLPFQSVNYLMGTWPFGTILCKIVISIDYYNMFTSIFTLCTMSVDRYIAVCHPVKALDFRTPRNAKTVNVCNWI
Delta-type opioid receptor (Mus musculus, UniProt P32300), sequence (P32300 whole entry): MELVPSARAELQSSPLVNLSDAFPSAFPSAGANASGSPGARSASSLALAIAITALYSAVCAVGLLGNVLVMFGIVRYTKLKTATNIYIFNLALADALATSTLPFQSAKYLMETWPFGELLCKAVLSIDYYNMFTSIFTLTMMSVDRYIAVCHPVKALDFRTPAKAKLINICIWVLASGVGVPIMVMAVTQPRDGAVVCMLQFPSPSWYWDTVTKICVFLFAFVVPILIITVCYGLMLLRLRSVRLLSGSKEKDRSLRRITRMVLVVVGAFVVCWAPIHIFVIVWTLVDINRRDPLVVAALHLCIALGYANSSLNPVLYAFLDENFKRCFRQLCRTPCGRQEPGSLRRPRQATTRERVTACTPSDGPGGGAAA

## Cc1cc(O)cc(C)c1C[C@H](N)C(=O)N[C@H](C)C(=O)NCC(=O)N[C@@H](Cc1ccc(F)cc1)C(=O)N1CCC[C@H]1C(=O)N[C@@H](CC(C)C)C(=O)N[C@@H](Cc1c[nH]c2ccccc12)C(=O)NCc1cc(C(F)(F)F)cc(C(F)(F)F)c1
[1]
  remaining at 50 ug/ml: 100%
[2]
  pIC50: 7.18
Mu-type opioid receptor [3]
  pIC50: 8.72
Mu-type opioid receptor [4]
  pIC50: 7.23
[5]
  pIC50: 8.70
[6]
  half-life at 50 ug/ml: > 720 min
[7]
  pIC50: 7.68

## Cc1cc(O)cc(C)c1C[C@H](N)C(=O)N[C@@H](C)C(=O)NCC(=O)N(C)[C@@H](Cc1ccccc1)C(=O)N1CCC[C@H]1C(=O)N[C@@H](CC(C)C)C(=O)N[C@@H](Cc1c[nH]c2ccccc12)C(=O)NCc1cc(C(F)(F)F)cc(C(F)(F)F)c1
[8]
  Activity: inactive

## Cc1cc(O)cc(C)c1C[C@H](N)C(=O)N[C@@H](C)C(=O)NCC(=O)N[C@@H](Cc1ccc(Cl)cc1)C(=O)N1CCC[C@H]1C(=O)N[C@@H](CC(C)C)C(=O)N[C@@H](Cc1c[nH]c2ccccc12)C(=O)NCc1cc(C(F)(F)F)cc(C(F)(F)F)c1
[9]
  Ratio IC50: 7
[10]
  Activity: inactive
Homo sapiens [11]
  Ratio Ki: 1

## Cc1cc(O)cc(C)c1C[C@H](N)C(=O)N[C@H](C)C(=O)NCC(=O)N[C@@H](Cc1ccc(Br)cc1)C(=O)N1CCC[C@H]1C(=O)N[C@@H](CC(C)C)C(=O)N[C@@H](Cc1c[nH]c2ccccc12)C(=O)NCc1cc(C(F)(F)F)cc(C(F)(F)F)c1
Mu-type opioid receptor [3]
  pIC50: 7.96

## Cc1cc(O)cc(C)c1C[C@H](N)C(=O)N[C@H](C)C(=O)NCC(=O)N[C@@H](Cc1ccc(Cl)cc1)C(=O)N1CCC[C@H]1C(=O)N[C@@H](CC(C)C)C(=O)N[C@@H](Cc1c[nH]c2ccccc12)C(=O)NCc1cc(C(F)(F)F)cc(C(F)(F)F)c1
Mu-type opioid receptor [3]
  pIC50: 8.33

## CC(C)C[C@H](NC(=O)[C@@H]1CCCN1C(=O)[C@H](Cc1ccccc1)N(C)C(=O)CNC(=O)[C@H](C)NC(=O)[C@@H](N)Cc1ccc(O)cc1)C(=O)N[C@@H](Cc1c[nH]c2ccccc12)C(=O)NCc1cc(C(F)(F)F)cc(C(F)(F)F)c1
[9]
  Ratio IC50: 2
[12]
  Activity: inactive

## Cc1cc(O)cc(C)c1C[C@H](N)C(=O)N[C@H](C)C(=O)NCC(=O)N(C)[C@@H](Cc1ccccc1)C(=O)N1CCC[C@H]1C(=O)N[C@@H](CC(C)C)C(=O)N[C@@H](Cc1c[nH]c2ccccc12)C(=O)NCc1cc(C(F)(F)F)cc(C(F)(F)F)c1
[1]
  remaining at 50 ug/ml: 100%
Mu-type opioid receptor [3]
  pIC50: 8.78
Rattus norvegicus
  Activity: Toxic
Mu-type opioid receptor [4]
  pIC50: 7.41
[7]
  pIC50: 7.52

## Cc1cc(O)cc(C)c1C[C@H](N)C(=O)N[C@@H](C)C(=O)NCC(=O)N[C@@H](Cc1ccccc1)C(=O)N1CCC[C@H]1C(=O)N[C@@H](CC(C)C)C(=O)N[C@@H](Cc1c[nH]c2ccccc12)C(=O)NCc1cc(C(F)(F)F)cc(C(F)(F)F)c1
[9]
  Ratio IC50: 26
Homo sapiens [13]
  Ratio IC50: 6
[12]
  Activity: inactive
[14]
  Ke: 11 nM
Homo sapiens [11]
  Ratio Ki: 3
[15]
  Ke: 25 nM

## CC(C)C[C@H](NC(=O)[C@@H]1CCCN1C(=O)[C@H](Cc1ccc(F)cc1)NC(=O)CNC(=O)[C@@H](C)NC(=O)[C@@H](N)Cc1ccc(O)cc1)C(=O)N[C@@H](Cc1c[nH]c2ccccc12)C(=O)NCc1cc(C(F)(F)F)cc(C(F)(F)F)c1
[1]
  remaining at 50 ug/ml: 100%
[2]
  pIC50: 7.81
  pKi: 8.15
Mu-type opioid receptor [3]
  pIC50: 8.08
Substance-P receptor
  pKi: 7.47

## CC(C)C[C@H](NC(=O)[C@@H]1CCCN1C(=O)[C@H](Cc1ccc(F)cc1)NC(=O)CNC(=O)[C@H](C)NC(=O)[C@@H](N)Cc1ccc(O)cc1)C(=O)N[C@@H](Cc1c[nH]c2ccccc12)C(=O)NCc1cc(C(F)(F)F)cc(C(F)(F)F)c1
[8]
  Activity: inactive

## Cc1cc(O)cc(C)c1C[C@H](N)C(=O)N[C@@H](C)C(=O)NCC(=O)N[C@@H](Cc1ccc(F)cc1)C(=O)N1CCC[C@H]1C(=O)N[C@@H](CC(C)C)C(=O)N[C@@H](Cc1c[nH]c2ccccc12)C(=O)NCc1cc(C(F)(F)F)cc(C(F)(F)F)c1
Homo sapiens [11]
  Ratio Ki: 1
[8]
  Activity: inactive

## Cc1cc(O)cc(C)c1C[C@H](N)C(=O)N[C@@H](C)C(=O)NCC(=O)N[C@@H](Cc1ccc(Br)cc1)C(=O)N1CCC[C@H]1C(=O)N[C@@H](CC(C)C)C(=O)N[C@@H](Cc1c[nH]c2ccccc12)C(=O)NCc1cc(C(F)(F)F)cc(C(F)(F)F)c1
[12]
  Activity: inactive

## Cc1cc(O)cc(C)c1C[C@H](N)C(=O)N[C@H](C)C(=O)NCC(=O)N[C@@H](Cc1ccccc1)C(=O)N1CCC[C@H]1C(=O)N[C@@H](CC(C)C)C(=O)N[C@@H](Cc1c[nH]c2ccccc12)C(=O)NCc1cc(C(F)(F)F)cc(C(F)(F)F)c1
Mu-type opioid receptor [16]
  pIC50: 7.09
Mu-type opioid receptor [3]
  pIC50: 8.63
  pKi: 8.52
Substance-P receptor; cho
  pKi: 7.57
Mu-type opioid receptor [4]; hek293
  pIC50: 7.34
[7]; hek293
  pIC50: 8.14

## CC(C)C[C@H](NC(=O)[C@@H]1CCCN1C(=O)[C@H](Cc1ccccc1)N(C)C(=O)CNC(=O)[C@@H](C)NC(=O)[C@@H](N)Cc1ccc(O)cc1)C(=O)N[C@@H](Cc1c[nH]c2ccccc12)C(=O)NCc1cc(C(F)(F)F)cc(C(F)(F)F)c1
Mu-type opioid receptor [3]
  pIC50: 7.05

## Cc1cc(O)cc(C)c1C[C@H](N)C(=O)N[C@@H](C)C(=O)NCC(=O)N[C@@H](Cc1ccc(I)cc1)C(=O)N1CCC[C@H]1C(=O)N[C@@H](CC(C)C)C(=O)N[C@@H](Cc1c[nH]c2ccccc12)C(=O)NCc1cc(C(F)(F)F)cc(C(F)(F)F)c1
[10]
  Activity: inactive
[17]
  Activity: 41%

## CC(C)C[C@H](NC(=O)[C@@H]1CCCN1C(=O)[C@H](Cc1ccccc1)NC(=O)CNC(=O)[C@@H](C)NC(=O)[C@@H](N)Cc1ccc(O)cc1)C(=O)N[C@@H](Cc1c[nH]c2ccccc12)C(=O)NCc1cc(C(F)(F)F)cc(C(F)(F)F)c1
Mu-type opioid receptor [3]
  pIC50: 7.70
  pKi: 8.02

## Cc1cc(O)cc(C)c1C[C@H](N)C(=O)N[C@H](C)C(=O)NCC(=O)N(C)[C@@H](Cc1ccc(F)cc1)C(=O)N1CCC[C@H]1C(=O)N[C@@H](CC(C)C)C(=O)N[C@@H](Cc1c[nH]c2ccccc12)C(=O)NCc1cc(C(F)(F)F)cc(C(F)(F)F)c1
Mu-type opioid receptor [3]
  pIC50: 8.55

## Cc1cc(O)cc(C)c1C[C@H](N)C(=O)N[C@@H](C)C(=O)NCC(=O)N(C)[C@@H](Cc1ccc(F)cc1)C(=O)N1CCC[C@H]1C(=O)N[C@@H](CC(C)C)C(=O)N[C@@H](Cc1c[nH]c2ccccc12)C(=O)NCc1cc(C(F)(F)F)cc(C(F)(F)F)c1
[8]
  Activity: inactive

## Cc1cc(O)cc(C)c1C[C@H](N)C(=O)N[C@H](C)C(=O)NCC(=O)N[C@@H](Cc1ccc(I)cc1)C(=O)N1CCC[C@H]1C(=O)N[C@@H](CC(C)C)C(=O)N[C@@H](Cc1c[nH]c2ccccc12)C(=O)NCc1cc(C(F)(F)F)cc(C(F)(F)F)c1
Mu-type opioid receptor [3]
  pIC50: 7.88
